According to ChEMBL document CHEMBL1145778, “Novel alpha-melanocyte stimulating hormone peptide analogues with high candidacidal activity” (2003):
Non-standard residues stand in square brackets, D forms with d. Residues, ends and D or L forms follow the SMILES beside them. d2Nal = N[C@H](Cc1ccc2ccccc2c1)C(=O)O

System: Candida albicans
Test: Inhibition of Candida albicans at 100 uM concentration.
Format: functional
Summary of the method: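 Five C. albicans clinical isolates plus ATCC 24433, grown 48 h at 32 °C in Sabouraud dextrose broth to stationary phase, washed in distilled water. 1×10^6 yeast in water exposed to peptide at 10^-4 M final, 2 h at 37 °C; water controls. Diluted to ~100 organisms/mL, 1 mL plated on blood agar, 48 h at 37 °C, colonies counted. Triplicates.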

| Molecule | inhibition at 100 µM |
| --- | --- |
| CC(C)[C@H](NC(=O)[C@H]1CCCN1C(=O)[C@H](CCCCN)NC(=O)CNC(=O)[C@H](Cc1c[nH]c2ccccc12)NC(=O)[C@H](CCCN=C(N)N)NC(=O)[C@@H](Cc1ccccc1)NC(=O)[C@@H](N)Cc1c[nH]cn1)C(N)=O | 80.5% |
| CC(C)[C@H](NC(=O)[C@H](Cc1ccccc1)NC(=O)[C@H](CCCCN)NC(=O)CNC(=O)[C@H](Cc1c[nH]c2ccccc12)NC(=O)[C@H](CCCN=C(N)N)NC(=O)[C@@H](Cc1ccccc1)NC(=O)[C@@H](N)Cc1c[nH]cn1)C(N)=O | 77.7% |
| CC(C)[C@H](NC(=O)[C@H](CCC(=O)O)NC(=O)[C@H](CCCCN)NC(=O)CNC(=O)[C@H](Cc1c[nH]c2ccccc12)NC(=O)[C@H](CCCN=C(N)N)NC(=O)[C@@H](Cc1ccc2ccccc2c1)NC(=O)[C@@H](N)Cc1c[nH]cn1)C(N)=O | 32.3% |
| CC(C)[C@H](NC(=O)[C@H](CC(=O)O)NC(=O)[C@H](CCCCN)NC(=O)CNC(=O)[C@H](Cc1c[nH]c2ccccc12)NC(=O)[C@H](CCCN=C(N)N)NC(=O)[C@H](Cc1ccccc1)NC(=O)[C@@H](N)Cc1c[nH]cn1)C(N)=O | 15.7% |
| H-HFRWGKSV-NH2 | 32.3% |
| CC(C)[C@H](NC(=O)[C@H](CCCCN)NC(=O)[C@H](CCCCN)NC(=O)CNC(=O)[C@H](Cc1c[nH]c2ccccc12)NC(=O)[C@H](CCCN=C(N)N)NC(=O)[C@@H](Cc1ccc2ccccc2c1)NC(=O)[C@@H](N)Cc1c[nH]cn1)C(N)=O | 83.8% |
| CC(C)[C@H](NC(=O)[C@H](CC(=O)O)NC(=O)[C@H](CCCCN)NC(=O)CNC(=O)[C@H](Cc1c[nH]c2ccccc12)NC(=O)[C@H](CCCN=C(N)N)NC(=O)[C@@H](Cc1ccc2ccccc2c1)NC(=O)[C@@H](N)Cc1c[nH]cn1)C(N)=O | 16.8% |
| CC(C)[C@H](NC(=O)[C@H](C)NC(=O)[C@H](CCCCN)NC(=O)CNC(=O)[C@H](Cc1c[nH]c2ccccc12)NC(=O)[C@H](CCCN=C(N)N)NC(=O)[C@H](Cc1ccccc1)NC(=O)[C@@H](N)Cc1c[nH]cn1)C(N)=O | 46.1% |
| CC(C)[C@H](NC(=O)[C@H](Cc1ccccc1)NC(=O)[C@H](CCCCN)NC(=O)CNC(=O)[C@H](Cc1c[nH]c2ccccc12)NC(=O)[C@H](CCCNC(=N)N)NC(=O)[C@H](Cc1ccccc1)NC(=O)[C@@H](N)Cc1cnc[nH]1)C(N)=O | 97.5% |
| CC(C)[C@H](NC(=O)[C@H](Cc1ccccc1)NC(=O)[C@H](CCCCN)NC(=O)CNC(=O)[C@H](Cc1c[nH]c2ccccc12)NC(=O)[C@H](CCCN=C(N)N)NC(=O)[C@@H](Cc1ccc2ccccc2c1)NC(=O)[C@@H](N)Cc1c[nH]cn1)C(N)=O | 67.7% |
| H-HFRWGKPA-NH2 | 68.4% |
| CC(C)[C@H](NC(=O)[C@@H](C)NC(=O)[C@H](CCCCN)NC(=O)CNC(=O)[C@H](Cc1c[nH]c2ccccc12)NC(=O)[C@H](CCCN=C(N)N)NC(=O)[C@@H](Cc1ccc2ccccc2c1)NC(=O)[C@@H](N)Cc1c[nH]cn1)C(N)=O | 28% |
| CC(C)[C@H](NC(=O)[C@H](C)NC(=O)[C@H](CCCCN)NC(=O)CNC(=O)[C@H](Cc1c[nH]c2ccccc12)NC(=O)[C@H](CCCN=C(N)N)NC(=O)[C@@H](Cc1ccc2ccccc2c1)NC(=O)[C@@H](N)Cc1c[nH]cn1)C(N)=O | 69.2% |
| CC(C)[C@H](NC(=O)[C@@H](CC(=O)O)NC(=O)[C@H](CCCCN)NC(=O)CNC(=O)[C@H](Cc1c[nH]c2ccccc12)NC(=O)[C@H](CCCN=C(N)N)NC(=O)[C@@H](Cc1ccccc1)NC(=O)[C@@H](N)Cc1c[nH]cn1)C(N)=O | 3.7% |
| CC(C)[C@H](NC(=O)[C@@H](C)NC(=O)[C@H](CCCCN)NC(=O)CNC(=O)[C@H](Cc1c[nH]c2ccccc12)NC(=O)[C@H](CCCN=C(N)N)NC(=O)[C@H](Cc1ccccc1)NC(=O)[C@@H](N)Cc1c[nH]cn1)C(N)=O | 12.8% |
| CC(C)[C@@H](NC(=O)[C@H]1CCCN1C(=O)[C@H](CCCCN)NC(=O)CNC(=O)[C@H](Cc1c[nH]c2ccccc12)NC(=O)[C@H](CCCN=C(N)N)NC(=O)[C@H](Cc1ccccc1)NC(=O)[C@@H](N)Cc1c[nH]cn1)C(N)=O | 82.5% |
| H-HFRWGAPV-NH2 | 26.2% |
| CC(C)[C@H](NC(=O)CNC(=O)[C@H](CCCCN)NC(=O)CNC(=O)[C@H](Cc1c[nH]c2ccccc12)NC(=O)[C@H](CCCN=C(N)N)NC(=O)[C@@H](Cc1ccc2ccccc2c1)NC(=O)[C@@H](N)Cc1c[nH]cn1)C(N)=O | 36.2% |
| CC(C)[C@H](NC(=O)[C@@H](Cc1ccccc1)NC(=O)[C@H](CCCCN)NC(=O)CNC(=O)[C@H](Cc1c[nH]c2ccccc12)NC(=O)[C@H](CCCN=C(N)N)NC(=O)[C@@H](Cc1ccc2ccccc2c1)NC(=O)[C@@H](N)Cc1c[nH]cn1)C(N)=O | 99.7% |
| CC(C)[C@H](NC(=O)[C@@H](CC(=O)O)NC(=O)[C@H](CCCCN)NC(=O)CNC(=O)[C@H](Cc1c[nH]c2ccccc12)NC(=O)[C@H](CCCN=C(N)N)NC(=O)[C@H](Cc1ccccc1)NC(=O)[C@@H](N)Cc1c[nH]cn1)C(N)=O | 5.9% |
| CC(C)[C@H](NC(=O)[C@H](CO)NC(=O)[C@H](CCCCN)NC(=O)CNC(=O)[C@H](Cc1c[nH]c2ccccc12)NC(=O)[C@H](CCCN=C(N)N)NC(=O)[C@@H](Cc1ccc2ccccc2c1)NC(=O)[C@@H](N)Cc1c[nH]cn1)C(N)=O | 73.9% |
| H-HFRWGKPL-NH2 | 87.4% |
| CC(C)[C@H](NC(=O)[C@@H](Cc1ccccc1)NC(=O)[C@H](CCCCN)NC(=O)CNC(=O)[C@H](Cc1c[nH]c2ccccc12)NC(=O)[C@H](CCCN=C(N)N)NC(=O)[C@@H](Cc1ccccc1)NC(=O)[C@@H](N)Cc1c[nH]cn1)C(N)=O | 89.6% |
| H-HFRWGKGV-NH2 | 41.8% |
| H-HFRWGKKV-NH2 | 41% |
| H-HFRWGKEV-NH2 | 11.2% |
| CC(C)[C@H](NC(=O)[C@@H](Cc1ccccc1)NC(=O)[C@H](CCCCN)NC(=O)CNC(=O)[C@H](Cc1c[nH]c2ccccc12)NC(=O)[C@H](CCCN=C(N)N)NC(=O)[C@H](Cc1ccccc1)NC(=O)[C@@H](N)Cc1c[nH]cn1)C(N)=O | 90.8% |
| CC(C)[C@H](NC(=O)[C@@H]1CCCN1C(=O)[C@H](CCCCN)NC(=O)CNC(=O)[C@H](Cc1c[nH]c2ccccc12)NC(=O)[C@H](CCCN=C(N)N)NC(=O)[C@@H](Cc1ccc2ccccc2c1)NC(=O)[C@@H](N)Cc1c[nH]cn1)C(N)=O (H-H[d2Nal]RWGKPV-NH2) | 95.3% |
